{"source": "ChEMBL document CHEMBL3046214", "about": "“Friedelane triterpenes from Celastrus vulcanicola as photosynthetic inhibitors” (J Agric Food Chem, 2010)", "key": {"Lolium perenne [1]": {"test_system": "Lolium perenne", "assay": "Effect on photosynthetic efficiency in Lolium perenne (perennial ryegrass) assessed as increase in OJIP transients at 100 uM measured 72 hr post compound application", "format": "functional", "summary_of_the_method": "(§1)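 Greenhouse L. perenne sprayed 18 days after emergence (20 mM DMSO stock diluted into 0.05% Tween-20; vehicle-sprayed controls). Leaves dark-adapted 15 min, then excited with 3000 μmol photons m-2 s-1 red light (650 nm) from three LEDs. OJIP transients recorded at room temperature with a Handy PEA. PI(abs) and other parameters are shown on radar plots normalized to control.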"}, "Spinacia oleracea [2]": {"test_system": "Spinacia oleracea", "assay": "Inhibition of photophosphorylation in Spinacia oleracea (spinach) leaves chloroplasts by titrimetry", "format": "functional", "details": "read-out: I50", "summary_of_the_method": "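Intact spinach chloroplasts (20 μg Chl/mL) were osmotically broken in 3 mL of weakly buffered medium: 100 mM sorbitol, 10 mM KCl, 5 mM MgCl2, 0.5 mM KCN, 1 mM tricine-KOH pH 8.0, 50 μM MV and 1 mM ADP. ATP synthesis was taken from the medium alkalization rate in the linear part of illumination, calibrated by HCl back-titration, as μmol ATP (mg Chl)-1 h-1. I50 was obtained from concentration-activity plots; three replicates.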"}, "Physalis ixocarpa [3]": {"test_system": "Physalis ixocarpa", "assay": "Inhibition of photosynthetic efficiency in Physalis ixocarpa intact leaves assessed as reduction in chlorophyll a fluorescence transients at 200 uM measured 48 hr post compound application", "format": "functional", "summary_of_the_method": "(§2)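 P. ixocarpa plants sprayed 15 days after emergence (greenhouse, 25-30 °C; 20 mM DMSO stock diluted into 0.05% Tween-20; vehicle-sprayed controls). Leaves dark-adapted 15 min, then excited with 650 nm red LED light at 3000 μmol photons m-2 s-1. Chl a OJIP transients recorded with a Handy PEA at room temperature. PI(abs) is normalized to control; K-, J- and I-bands come from variable fluorescence difference curves; five replicates.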"}, "Physalis ixocarpa [4]": {"test_system": "Physalis ixocarpa", "assay": "Inhibition of photosynthetic efficiency in Physalis ixocarpa intact leaves assessed as reduction in PI(abs) level at 200 uM measured 48 hr post compound application", "format": "functional", "summary_of_the_method": "as §2"}, "Spinacia oleracea [5]": {"test_system": "Spinacia oleracea", "assay": "Inhibition of basal electron transport from water to MV in Spinacia oleracea (spinach) leaves chloroplasts at 50 to 300 uM using Clark type electrode system based method", "format": "functional, organism-based"}, "Physalis ixocarpa [6]": {"test_system": "Physalis ixocarpa", "assay": "Inhibition of photosynthetic efficiency in Physalis ixocarpa intact leaves assessed as effect on OJIP transients at 100 uM measured 24 hr post compound application", "format": "functional, organism-based", "summary_of_the_method": "as §2"}, "Physalis ixocarpa [7]": {"test_system": "Physalis ixocarpa", "assay": "Inhibition of photosynthetic efficiency in Physalis ixocarpa intact leaves assessed as increase in chlorophyll a fluorescence transients at 100 uM measured 72 hr post compound application", "format": "functional, organism-based", "summary_of_the_method": "as §2"}, "Spinacia oleracea [8]": {"test_system": "Spinacia oleracea", "assay": "Inhibition of uncoupled electron transport from water to MV in Spinacia oleracea (spinach) leaves chloroplasts at 50 to 300 uM using Clark type electrode system based method", "format": "functional, organism-based", "summary_of_the_method": "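Water-to-MV electron transport measured with a Clark electrode in the basal medium (20 μg Chl/mL, 50 μM MV, 15 mM tricine-KOH pH 8.0, 1 min illumination), with 6 mM NH4Cl added as uncoupler.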"}, "Spinacia oleracea [9]": {"test_system": "Spinacia oleracea", "assay": "Effect on photosynthesis efficiency in Spinacia oleracea (spinach) leaves freshly lysed chloroplasts assessed as change in chlorophyll a fluorescence at 150 to 450 uM", "format": "functional", "summary_of_the_method": "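Freshly lysed spinach thylakoids (20 μg Chl) were placed on filter paper with a dot-blot apparatus and dipped in 3 mL basal electron transport medium without MV, containing compound. After 5 min dark adaptation, fluorescence was excited with 3000 μmol m-2 s-1 650 nm LED light (2 s pulse) at room temperature. Wt = (Ft−F0)/(FJ−F0), difference from control used for K-band; five replicates.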"}, "Spinacia oleracea [10]": {"test_system": "Spinacia oleracea", "assay": "Inhibition of phosphorylating noncyclic electron transport from water to MV in Spinacia oleracea (spinach) leaves chloroplasts at 50 to 300 uM using Clark type electrode system based method", "format": "functional", "summary_of_the_method": "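Clark-electrode measurement of water-to-MV electron flow in the basal medium (sorbitol, KCl, MgCl2, 0.5 mM KCN, 50 μM MV, 15 mM tricine-KOH pH 8.0; 20 μg Chl/mL; 1 min light), with 1 mM ADP and 3 mM KH2PO4 added.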"}, "Physalis ixocarpa [11]": {"test_system": "Physalis ixocarpa", "assay": "Inhibition of photosynthetic efficiency in Physalis ixocarpa intact leaves assessed as increase in chlorophyll a fluorescence transients at 100 uM measured 48 hr post compound application", "format": "functional", "parameters": "scale not given: the % may be the effect or the level left", "summary_of_the_method": "as §2"}, "Spinacia oleracea [12]": {"test_system": "Spinacia oleracea", "assay": "Increase in Magnesium-transporting ATPase activity in Spinacia oleracea (spinach) leaves chloroplasts thylakoids at 100 uM", "summary_of_the_method": "(§3)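 Spinach chloroplasts were isolated in 350 mM sorbitol, 5 mM ascorbate, 20 mM MES pH 6.5, centrifuged at 3000g for 60 s, washed, and resuspended in 35 mM HEPES pH 7.6. Light-triggered Mg2+-ATPase activity of thylakoid membranes was measured as released inorganic phosphate. Ammonium chloride served as positive control.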"}, "Lolium perenne [13]": {"test_system": "Lolium perenne", "assay": "Effect on biomass production in Lolium perenne (perennial ryegrass) assessed as plant dry weight at 100 uM measured 14 days post compound application relative to untreated control", "format": "functional", "summary_of_the_method": "(§4)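 Greenhouse-grown plants (pots, watered daily, 25 to 30 °C) of similar size, sprayed at 15 (P. ixocarpa) or 18 (L. perenne) days after emergence. Compound taken from a 20 mM DMSO stock into aqueous 0.05% w/v Tween-20; controls were sprayed with water containing the same DMSO and Tween-20. Plants harvested at ground level, oven-dried at 65 °C to constant weight, then weighed.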"}, "Lolium perenne [14]": {"test_system": "Lolium perenne", "assay": "Effect on biomass production in Lolium perenne (perennial ryegrass) assessed as plant dry weight at 200 uM measured 14 days post compound application relative to untreated control", "format": "functional", "summary_of_the_method": "as §4"}, "Lolium perenne [15]": {"test_system": "Lolium perenne", "assay": "Inhibition of photosynthetic efficiency in Lolium perenne (perennial ryegrass) assessed as effect on OJIP transients at 200 uM measured 72 hr post compound application", "format": "functional, organism-based", "summary_of_the_method": "as §1"}, "Spinacia oleracea [16]": {"test_system": "Spinacia oleracea", "assay": "Increase in Magnesium-transporting ATPase activity in Spinacia oleracea (spinach) leaves chloroplasts thylakoids at 200 uM", "summary_of_the_method": "as §3"}, "Physalis ixocarpa [17]": {"test_system": "Physalis ixocarpa", "assay": "Inhibition of photosynthetic efficiency in Physalis ixocarpa intact leaves assessed as reduction in PI(abs) level at 100 uM measured 48 hr post compound application", "format": "functional", "summary_of_the_method": "as §2"}, "Physalis ixocarpa [18]": {"test_system": "Physalis ixocarpa", "assay": "Effect on biomass production in Physalis ixocarpa assessed as plant dry weight at 200 uM measured 14 days post compound application relative to untreated control", "format": "functional", "summary_of_the_method": "as §4"}, "Lolium perenne [19]": {"test_system": "Lolium perenne", "assay": "Effect on photosynthetic efficiency in Lolium perenne (perennial ryegrass) assessed as increase in PI(abs) transients at 100 uM measured 72 hr post compound application", "format": "functional", "summary_of_the_method": "as §1"}, "Lolium perenne [20]": {"test_system": "Lolium perenne", "assay": "Inhibition of photosynthetic efficiency in Lolium perenne (perennial ryegrass) at 200 uM measured 24 to 72 hr post compound application", "format": "functional", "summary_of_the_method": "as §1"}, "Spinacia oleracea [21]": {"test_system": "Spinacia oleracea", "assay": "Increase in Magnesium-transporting ATPase activity in Spinacia oleracea (spinach) leaves chloroplasts thylakoids at 300 uM", "summary_of_the_method": "as §3"}, "Physalis ixocarpa [22]": {"test_system": "Physalis ixocarpa", "assay": "Effect on biomass production in Physalis ixocarpa assessed as plant dry weight at 100 uM measured 14 days post compound application relative to untreated control", "format": "functional", "summary_of_the_method": "as §4"}, "Lolium perenne [23]": {"test_system": "Lolium perenne", "assay": "Inhibition of photosynthetic efficiency in Lolium perenne (perennial ryegrass) assessed as effect on OJIP transients at 100 uM measured 24 to 48 hr post compound application", "format": "functional, organism-based", "summary_of_the_method": "as §1"}}, "note": "pIC50: −log10 of the molar value. Activity calls are given as the source filed them. The calls are words filed in the database; no cut-off is given here.", "data": [{"compound": "C[C@H]1[C@@H](O)CC[C@@H]2[C@]1(C)CC[C@H]1[C@@]2(C)CC[C@@]2(C)[C@@H]3CC(C)(C)CC[C@]3(C)CC[C@]12C", "note": "[EPIFRIEDELINOL]", "values": [{"measurement": "Activity", "setting": "Lolium perenne [1]", "result": 20, "unit": "%"}, {"measurement": "pIC50", "setting": "Spinacia oleracea [2]", "result": 4.09}, {"measurement": "inhibition at 200 µM", "setting": "Physalis ixocarpa [3]", "result": 10, "unit": "%"}, {"measurement": "inhibition at 200 µM", "setting": "Physalis ixocarpa [4]", "result": 15, "unit": "%"}, {"measurement": "inhibition", "setting": "Spinacia oleracea [5]", "result": "inactive"}, {"measurement": "inhibition", "setting": "Physalis ixocarpa [6]", "result": "inactive"}, {"measurement": "Activity", "setting": "Physalis ixocarpa [7]", "result": "Active"}, {"measurement": "inhibition", "setting": "Spinacia oleracea [8]", "result": "inactive"}, {"measurement": "Activity", "setting": "Spinacia oleracea [9]", "result": "Active"}, {"measurement": "inhibition", "setting": "Spinacia oleracea [10]", "result": "inactive"}, {"measurement": "Activity", "setting": "Physalis ixocarpa [11]", "result": 10, "unit": "%"}, {"measurement": "Activity", "setting": "Spinacia oleracea [12]", "result": 110, "unit": "%"}, {"measurement": "Activity", "setting": "Lolium perenne [13]", "result": 79.6, "unit": "%"}, {"measurement": "Activity", "setting": "Lolium perenne [14]", "result": 91.2, "unit": "%"}, {"measurement": "inhibition", "setting": "Lolium perenne [15]", "result": "inactive"}, {"measurement": "Activity", "setting": "Spinacia oleracea [16]", "result": 112, "unit": "%"}, {"measurement": "inhibition at 100 µM", "setting": "Physalis ixocarpa [17]", "result": 40, "unit": "%"}, {"measurement": "Activity", "setting": "Physalis ixocarpa [18]", "result": 101.3, "unit": "%"}, {"measurement": "Activity", "setting": "Lolium perenne [19]", "result": 10, "unit": "%"}, {"measurement": "inhibition at 200 µM", "setting": "Lolium perenne [20]", "result": 12, "unit": "%"}, {"measurement": "Activity", "setting": "Spinacia oleracea [21]", "result": 123, "unit": "%"}, {"measurement": "Activity", "setting": "Physalis ixocarpa [22]", "result": 23.2, "unit": "%"}, {"measurement": "inhibition", "setting": "Lolium perenne [23]", "result": "inactive"}]}]}
